# Bioassay records (PubChem BioAssay)
# Shown are actives, neighbours in structure and some others; about 2.3% of the full set was active somewhere.
# TRPC6 inhibitor: inhibitors of mouse TRPC6 channel | hit rate 1.1% among 310,000 | B-score at 10 µM | HEK293-TRPC6, membrane potential dye, ACh-evoked depolarization; active compounds read low | AID 2553;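 active = B-score under library mean minus 3 SD, initial fluorescence not abnormally high, positive integrated signal ratio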;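 also: B-score derived from integrated fluorescence ratio over the kinetic read; more negative B-score means stronger inhibition of depolarization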
# TRPC4 agonist: activators of mouse TRPC4 channel. Q9QUQ5. HEK293 TRPC4beta/mu-opioid, Fluo4 calcium fluorescence; active compounds read high. B-score at 10 µM. hit rate 0.49% among 310,000. AID 2237;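 active = B-score above 5 SD of library B-scores, and initial fluorescence ratio not above library mean plus 5 SD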;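 also: positive B-score marks a calcium rise read as TRPC4 activation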
# Target sequence (Q9QUQ5 whole entry, looked up): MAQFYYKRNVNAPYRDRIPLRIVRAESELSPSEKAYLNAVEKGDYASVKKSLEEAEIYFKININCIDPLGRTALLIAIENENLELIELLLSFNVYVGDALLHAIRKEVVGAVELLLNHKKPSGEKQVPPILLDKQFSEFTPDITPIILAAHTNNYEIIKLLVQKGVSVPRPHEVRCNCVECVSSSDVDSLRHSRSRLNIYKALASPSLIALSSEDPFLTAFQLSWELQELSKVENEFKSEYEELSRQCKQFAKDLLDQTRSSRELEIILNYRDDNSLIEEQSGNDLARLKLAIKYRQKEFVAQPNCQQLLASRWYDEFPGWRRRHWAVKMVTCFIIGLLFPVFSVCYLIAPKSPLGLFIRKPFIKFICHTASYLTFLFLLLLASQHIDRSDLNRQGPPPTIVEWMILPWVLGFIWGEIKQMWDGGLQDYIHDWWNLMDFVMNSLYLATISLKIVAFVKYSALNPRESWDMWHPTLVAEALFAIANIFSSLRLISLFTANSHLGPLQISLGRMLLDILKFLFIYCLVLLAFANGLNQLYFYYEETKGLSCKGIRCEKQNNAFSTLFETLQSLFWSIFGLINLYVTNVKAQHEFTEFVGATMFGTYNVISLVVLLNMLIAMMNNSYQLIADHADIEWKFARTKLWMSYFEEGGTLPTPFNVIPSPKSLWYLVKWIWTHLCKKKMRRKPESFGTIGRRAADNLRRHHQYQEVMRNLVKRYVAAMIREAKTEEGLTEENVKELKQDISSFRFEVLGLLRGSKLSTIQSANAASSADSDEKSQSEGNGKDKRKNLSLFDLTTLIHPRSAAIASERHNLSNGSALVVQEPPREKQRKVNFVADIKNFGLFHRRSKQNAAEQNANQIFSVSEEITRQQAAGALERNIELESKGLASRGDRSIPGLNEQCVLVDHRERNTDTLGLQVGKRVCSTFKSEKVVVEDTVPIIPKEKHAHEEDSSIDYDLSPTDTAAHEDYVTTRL
#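 Assay system: HEK293 cells stably co-expressing mouse TRPC4beta and mu-opioid receptor / Timing: Fluo4 dye loading 45 min at room temperature, 110 s recording / Signal: Fluo4 calcium-sensitive dye fluorescence, kinetic, 1 Hz baseline / Read-out: integrated baseline-normalised fluorescence ratio, converted to per-well B score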
# TRPC6 activator: mouse TRPC6 channel activation; HEK293-TRPC6 membrane potential dye fluorescence; active compounds read high; Q61143; B-score at 10 µM; hit rate 0.13% among 310,000;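 active = B-score of the integrated fluorescence ratio above library mean plus 3 SD, and starting fluorescence ratio within library mean plus 5 SD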;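 also: higher score means more depolarization so channel activation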
# TRPC4 potent: TRPC4 (mouse) allosteric potentiation; HEK293 TRPC4beta/mu-opioid, DAMGO EC20, Fluo-4 Ca2+ flux; active compounds read high; hit rate 0.42% among 310,000; B-score at 10 µM; Q9QUQ5;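 active = B-score of calcium response area above 5 SD of library B-scores, with initial fluorescence ratio within 5 SD of library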;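 also: B-score of integrated fluorescence ratio over time as area under calcium response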
# TRPC4 block: TRPC4 (mouse) channel inhibition; Q9QUQ5; HEK293 TRPC4beta/mu-opioid, DAMGO-evoked Fluo4 calcium flux; active compounds read low; B-score at 10 µM; hit rate 0.39% among 300,000;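 active = B-score over 3 SD under the library average, no early fluorescence shift, positive overall ratio signal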
#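 Signal: kinetic Fluo4 fluorescence imaging of calcium influx. Material: stable TRPC4beta/mu-opioid receptor HEK293 cells. Probe or stimulus: DAMGO in two steps, submaximal then maximal.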
# TRPC4 spec 2: second check of whether TRPC6 inhibitors also affect mouse TRPC4. shares compounds with TRPC6 inhibitor. HEK293 TRPC4/MOR, membrane potential dye fluorescence; channel activated by saturating DAMGO dose. inhibition, % at 10 µM. hit rate 42% among 920;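 active = compounds whose fluorescence signal differed from control wells by over 3 SD, either direction, in both duplicate plates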
# TRPC4 spec: mouse TRPC4 off-target activity of TRPC6 inhibitors | shares compounds with TRPC6 inhibitor | HEK293 TRPC4/mu-opioid, membrane potential fluorescence | activity change, negative = inhibition, % at 10 µM | hit rate 61% among 920;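 active = rise or fall in signal beyond 3 SD of buffer-only wells in both replicate plates, either sign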;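 also: integrated kinetic ratio of fluorescence range over baseline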
# HEK293 MPD ctr 2-1: second check of TRPC6 inhibitor effects in parental HEK293 cells; shares compounds with TRPC6 inhibitor; parental HEK293 membrane potential dye fluorescence; maximal acetylcholine challenge after compound addition; signal change vs control, % at 10 µM; hit rate 31% among 920;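 active = membrane potential signal moving either way by over 3 SD of the maximum-effect control, in both duplicate plates, meaning non-specific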
# HEK293 MPD ctr-1: counter-screen for TRPC6 inhibitors: effect in parental HEK293 cells; parental HEK293 membrane potential dye fluorescence; membrane potential signal change, % at 10 µM; hit rate 60% among 920; shares compounds with TRPC6 inhibitor;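 active = membrane potential signal shifting up or down by more than 3 SD of buffer-only wells, on both duplicate plates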
# HEK293 MPD ctr-2: checks TRPC6 modulator effects in parental HEK293 cells | membrane potential dye fluorescence | membrane potential signal change, % at 10 µM | hit rate 51% among 2,400 | shares compounds with TRPC6 inhibitor;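 active = membrane potential signal moves up or down beyond 5 SD from buffer-only wells, on both duplicate plates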
# HEK293 MPD ctr 2-2: second counter-screen for TRPC6 modulators: effect in parental HEK293 cells. shares compounds with TRPC6 inhibitor. membrane potential dye fluorescence; after compound, maximal acetylcholine stimulation. inhibition, % at 10 µM. hit rate 14% among 2,400. AID 488926;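 active = membrane potential signal drops by more than 5 SD from the mean control signal, in both duplicate plates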;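 also: plate controls were acetylcholine ECmax control wells for no effect and buffer only wells for full effect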
# TRPC4 ctr mod: selectivity of TRPC6 modulators against mouse TRPC4. HEK293 TRPC4/mu-opioid, membrane potential fluorescence. shares compounds with TRPC6 inhibitor. hit rate 69% among 2,400. AID 488927. percent change from control (negative = decrease, positive = increase), % at 10 µM;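 active = membrane potential signal moved up or down beyond 5 SD of buffer control wells, in both duplicate plates, actives on both sides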;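 also: plate controls were assay buffer wells for no effect and DAMGO maximal-effect wells for full effect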
# TRPC4 ctr inh 2: second selectivity test of TRPC6 modulators against mouse TRPC4; inhibition, % at 10 µM; HEK293 TRPC4/mu-opioid, membrane potential dye fluorescence; stimulated with maximal-effect DAMGO; shares compounds with TRPC6 inhibitor; hit rate 55% among 2,400; AID 488928;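 active = drop in membrane potential signal beyond 5 SD of the control wells in both duplicate plates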;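 also: TRPC4 counter screen for TRPC6 hits run under conditions tuned for TRPC6 not TRPC4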
# TRPC6 block conf: confirmation of mouse TRPC6 inhibitors | hit rate 43% among 3,300 | inhibition, % at 10 µM | HEK293-TRPC6, membrane potential dye, ACh-evoked depolarization | AID 488960 | shares compounds with TRPC6 inhibitor;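 active = fluorescence ratio falls more than 5 SD below the full-stimulation control mean, in both duplicate runs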;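 also: integrated fluorescence ratio of peak minus minimum over baseline after agonist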
# TRPC6 act conf: mouse TRPC6 activator confirmation; activation, % at 10 µM; AID 488961; shares compounds with TRPC6 inhibitor; HEK293-TRPC6 membrane potential dye fluorescence, FDSS; hit rate 11% among 2,800;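 active = ratio signal rise beyond 5 SD above unstimulated control wells' mean, seen in both duplicate runs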;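 also: plate controls were buffer EC0 wells for no effect and acetylcholine ECmax response for full effect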
# * marks the source's active call; other numbers are inactive results; i = inactive; . = no result shown; + = active, no number.
SMILES,TRPC6 inhibitor,TRPC4 agonist,TRPC6 activator,TRPC4 potent,TRPC4 block,HEK293 MPD ctr-2,HEK293 MPD ctr 2-2,TRPC4 ctr mod,TRPC4 ctr inh 2,TRPC6 block conf,TRPC6 act conf,others
CCN1CCCc2cc(CN(CCN3CCOCC3)C(=O)Nc3ccc(C)c(C)c3)ccc21,-5.02*,i,i,i,i,i,i,i,41.0%*,i,i,
Cc1cc(C)cc(N(CCC#N)C(=O)COC(=O)C2CCN(c3ccc(C(F)(F)F)cn3)CC2)c1,-6.42*,i,i,i,i,i,i,13.5%*,i,i,i,
CN1C(=O)CSC1=Nc1ccc(Br)cc1,i,i,i,i,i,.,.,.,.,.,.,
Cc1ccc(NC(=O)CCCCCN2C(=O)[C@@H]3Cc4ccccc4CN3C2=O)cc1,i,i,i,i,i,.,.,.,.,.,.,
CN(C)CCNc1oc(COc2cccc(Cl)c2)nc1C#N,i,i,i,i,i,.,.,.,.,.,.,
CCOC(=O)CC(=O)CSc1ccc2nnc(-c3ccc(F)cc3)n2n1,i,i,i,i,i,.,.,.,.,.,.,
CCOc1ccc(CCNC(=O)CS(=O)Cc2nc(-c3ccc(OC)c(OC)c3)oc2C)cc1OCC (stereo not drawn),i,i,i,i,i,.,.,.,.,.,.,
CC1CCCN(S(=O)(=O)c2ccc(NC(=O)CNC3CCCC3)cc2)C1 (stereo not drawn),-6.71*,i,i,i,i,.,.,.,.,i,i,TRPC4 spec 2=54.0%*;TRPC4 spec=i;HEK293 MPD ctr 2-1=i;HEK293 MPD ctr-1=3.2%*
COc1cccc(-c2ccc(NC(=O)C3CCCN(CCCn4nc(C)cc4C)C3)cc2)c1 (stereo not drawn),i,i,i,i,i,.,.,.,.,.,.,
CCCCn1c2ccc(C)cc2c2nnc(SCCN3CCCCC3)nc21,-5.8*,i,i,i,i,i,i,i,66.5%*,45.0%*,i,
CN(Cc1cccc(Cl)c1)C(=O)C1CCN(C(=O)Nc2ccccc2)CC1,i,i,i,i,i,.,.,.,.,.,.,
COc1ccc(C)cc1NCc1ccc([N+](=O)[O-])cc1,i,i,i,i,i,.,.,.,.,.,.,
CCOC(=O)C1(CCOc2ccccc2)CCN(Cc2ccc(O)cc2)CC1,i,i,i,i,i,.,.,.,.,.,.,
CS(=O)(=O)N1CCN(C(=O)C2c3ccccc3Oc3ccccc32)CC1,-5.7*,i,i,i,i,i,i,18.0%*,i,42.5%*,.,
CCCCOc1ccc(-c2nnc(-c3cc[n+](C)cc3)o2)cc1,-8.17*,i,i,i,i,.,.,.,.,i,i,TRPC4 spec 2=i;TRPC4 spec=-11.5%*;HEK293 MPD ctr 2-1=-69.0%*;HEK293 MPD ctr-1=-199.5%*
CCCn1c(=O)c2ccccc2n2c(SC(C)C(N)=O)nnc12 (stereo not drawn),i,i,i,i,i,.,.,.,.,.,.,
N#Cc1cnn(Cc2ccccc2)c1N,-6.24*,i,i,i,i,i,i,i,i,i,i,
Cc1ccc(Nc2cc(C)nc3c(C)cccc23)cc1,-6.8*,i,i,i,-7*,.,.,.,.,98.0%*,i,TRPC4 spec 2=20.5%*;TRPC4 spec=i;HEK293 MPD ctr 2-1=22.0%*;HEK293 MPD ctr-1=-196.5%*
COc1ccc(OC)c(C(c2nnnn2Cc2ccccc2)N2CCN(C3CCCCC3)CC2)c1 (stereo not drawn),-5.74*,i,i,i,i,132.0%*,i,i,65.0%*,40.0%*,.,
COc1ccc(CCNC(=O)c2cc3c(=O)n4ccccc4nc3n(CCCN3CCOCC3)c2=N)cc1OC,i,i,i,i,i,.,.,.,.,.,.,
Cc1ccc(-c2nc(SCC(=O)c3c(N)n(C)c(=O)n(C)c3=O)n[nH]2)cc1,-5.11*,i,i,i,i,i,i,i,i,i,i,
Cc1cccn2c(CNC3CCCc4ccccc43)c(C(=O)N3CCCCC3)nc12 (stereo not drawn),-7.98*,i,i,i,i,420.0%*,75.0%*,92.5%*,55.0%*,74.0%*,.,
CCNC(=O)C1(c2ccccc2)CCCC1,i,i,i,i,i,.,.,.,.,.,.,
COc1ccc(CCNC(=O)Cn2nnc(-c3cccs3)n2)cc1OC,-5.75*,i,i,i,i,i,i,i,i,i,i,
CCCCOc1ccc(Br)cc1CSC(=N)N,-6.94*,i,i,i,i,.,.,.,.,76.5%*,i,TRPC4 spec 2=18.5%*;TRPC4 spec=4.3%*;HEK293 MPD ctr 2-1=i;HEK293 MPD ctr-1=6.7%*
CC(C)c1cc(=O)oc2c3c4c(cc12)CCCN4CCC3,-5.15*,i,i,i,i,640.0%*,i,-127.0%*,39.0%*,i,i,
COC(=O)C1=C(C)NC(=O)NC1c1ccc2c(c1)OCO2 (stereo not drawn),i,i,i,i,i,.,.,.,.,.,.,
O=c1cc(C(F)(F)F)[nH]c2c(C(F)(F)F)cccc12,-10.2*,i,i,i,i,.,.,.,.,82.8%*,.,TRPC4 spec 2=66.5%*;TRPC4 spec=58.0%*;HEK293 MPD ctr 2-1=i;HEK293 MPD ctr-1=32.1%*
CS(=O)(=O)N(CC(=O)NCCSCc1ccccc1)c1ccccc1Cl,i,i,i,i,i,.,.,.,.,.,.,
